Where only a bound is given, the exact number is not on record here.

The first assay has as its system Canis familiaris. As to the kind of experiment: Compound was evaluated for increasing effect on femoral blood flow (FBF) in femoral artery of anesthetized dogs, compared to Trapidil; No detectable vasodilation. In kind it is functional, organism-based. The following applies: Canis lupus familiaris. In outline: (§1)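 Anesthetized dogs, trachea intubated and ventilated at 12-16 cycles/min, with tidal volume set to hold arterial pH, pCO2 and pO2 within physiological limits. Body temperature kept at 37-38 °C. Drug given locally intra-arterially into the femoral artery, at least three doses per compound. Trapidil 100 μg was given before and after as reference. Femoral blood flow increase read from at least three dose-response curves. Expressed as equieffective dose ratio versus trapidil (mg/mg).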
For the molecule `N=C(N)NNS(=O)(=O)c1cccc2cnccc12`, the FBF entry is “No detectable vasodilation”.

A further assay has as its system Canis familiaris. The assay can be described thus: Compound was evaluated for increasing effect on femoral blood flow (FBF) in femoral artery of anesthetized dogs, compared to Trapidil; ND is no detectable vasodilation. In kind it is functional, organism-based. The note with it: Canis lupus familiaris. In outline:
as §1
`CNC(=N)NCCNS(=O)(=O)c1cccc2cnccc12`: the FBF result was “No detectable vasodilation”.

The subject of the next assay is Canis familiaris. The assay can be described thus: Increasing effect on femoral blood flow (FBF) in femoral artery of anesthetized dogs. In kind it is functional, Canis lupus familiaris.
Conditions: not given
In outline:
as §1
As to `Cl.N/C(=N\CCNS(=O)(=O)c1cccc2cnccc12)N[N+](=O)[O-]`, the “Equieffective dose ratio vs trapidil for femoral blood flow increase” value was >10. On to `CC1CN(S(=O)(=O)c2cccc3cnccc23)C(C)CN1C(=N)N.Cl` (stereo not drawn), for which the “Equieffective dose ratio vs trapidil for femoral blood flow increase” value was 1.6. In the case of `CN(CCN=C(N)N)S(=O)(=O)c1cccc2cnccc12.Cl`, the “Equieffective dose ratio vs trapidil for femoral blood flow increase” value was 1.8. Same read-out and setting: under `Cl.N=C(N)NCCCNS(=O)(=O)c1cccc2cnccc12` stands 4.3; under `Cl.N=C(N)N1CCCN(S(=O)(=O)c2cccc3cnccc23)CC1`, 0.19; under `Cl.O=S(=O)(NCCNC1=NCCN1)c1cccc2cnccc12`, 24. In the case of `Cl.N#CNC(=N)NCCNS(=O)(=O)c1cccc2cnccc12`, the “Equieffective dose ratio vs trapidil for femoral blood flow increase” value was >50. Regarding `C/N=C(\NC)NCCNS(=O)(=O)c1cccc2cnccc12.Cl`, the “Equieffective dose ratio vs trapidil for femoral blood flow increase” value is recorded as >50. Consider `CN(CCNS(=O)(=O)c1cccc2cnccc12)C(=N)N.Cl`, for which the “Equieffective dose ratio vs trapidil for femoral blood flow increase” value came out at 1.1. On to `Cl.N=C(N)NCCCCNS(=O)(=O)c1cccc2cnccc12`, for which the “Equieffective dose ratio vs trapidil for femoral blood flow increase” value is 16. Take `Cl.N=C(N)N1CCN(S(=O)(=O)c2cccc3cnccc23)CC1`: the “Equieffective dose ratio vs trapidil for femoral blood flow increase” value stood at 0.62.

For the molecule `Cl.O=S(=O)(NCCNc1ncccn1)c1cccc2cnccc12`, the “Equieffective dose ratio vs trapidil for femoral blood flow increase” value is listed as >30. Regarding `Cl.N=C(N)NCCCCCCNS(=O)(=O)c1cccc2cnccc12`, the “Equieffective dose ratio vs trapidil for femoral blood flow increase” value turned out to be 3.8. Regarding `Cl.O=S(=O)(NCCN=C(Nc1ccccc1)Nc1ccccc1)c1cccc2cnccc12`, the “Equieffective dose ratio vs trapidil for femoral blood flow increase” value is reported as >50. As to `COc1ccc([C@@H]2Sc3ccccc3N(CCN(C)C)C(=O)[C@@H]2OC(C)=O)cc1.Cl` [DILTIAZEM HYDROCHLORIDE], the “Equieffective dose ratio vs trapidil for femoral blood flow increase” value turned out to be 0.21. The same measure, in the same setting: under `Cl.N=C(N)NCCNS(=O)(=O)c1cccc2cnccc12` stands 1.7.

(Values after ChEMBL document CHEMBL1124335, “5-Isoquinolinesulfonamide derivatives. 1. Synthesis and vasodilatory activity of N-(2-guanidinoethyl)-5-isoquinolinesulfonamide derivatives” (1989).)
